Our source for the inhibition, IC50 and solubility values is ChEMBL document CHEMBL1955723, “Discovery and synthesis of namalide reveals a new anabaenopeptin scaffold and peptidase inhibitor” (J Med Chem, 2012).

In data set [1] the target is T1, Carboxypeptidase A1 (Bos taurus) (UniProt P00730).
T1 sequence (whole entry): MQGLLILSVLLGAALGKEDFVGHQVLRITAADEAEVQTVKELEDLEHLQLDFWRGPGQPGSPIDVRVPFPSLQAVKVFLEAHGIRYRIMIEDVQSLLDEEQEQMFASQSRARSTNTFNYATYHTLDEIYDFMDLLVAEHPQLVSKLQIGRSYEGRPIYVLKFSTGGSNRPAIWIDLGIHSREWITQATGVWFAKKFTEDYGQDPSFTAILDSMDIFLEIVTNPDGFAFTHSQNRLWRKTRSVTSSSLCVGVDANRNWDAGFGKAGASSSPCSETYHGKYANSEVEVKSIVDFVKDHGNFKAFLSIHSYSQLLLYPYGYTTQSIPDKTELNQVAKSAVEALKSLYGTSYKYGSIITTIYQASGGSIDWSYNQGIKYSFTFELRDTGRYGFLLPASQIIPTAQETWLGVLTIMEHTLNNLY
As to the kind of experiment: Inhibition of bovine pancreas carboxypeptidase A using N-(4-methoxyphenylazoformyl)-phenylalanine as substrate at 30 uM after 5 mins by colorimetry.

Data set [2] can be described thus: Inhibition of alpha chymotrypsin using N-benzoyl-L-tyrosine ethyl ester as substrate at 60 ug/mL after 5 mins by colorimetry. The procedure, abridged: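 α-Chymotrypsin, 1 U, 25 °C, in a 10 mm quartz cuvette, 200 μL final; inhibitor from DMSO (typically 1 mM stock, 10 μL) or DMSO alone. Absorbance read at 256 nm after 5 min incubation; tested up to 60 μg/mL.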

Data set [3] has as its target T2, Carboxypeptidase B2 (Homo sapiens) (UniProt Q96IY4).
T2 sequence (whole entry): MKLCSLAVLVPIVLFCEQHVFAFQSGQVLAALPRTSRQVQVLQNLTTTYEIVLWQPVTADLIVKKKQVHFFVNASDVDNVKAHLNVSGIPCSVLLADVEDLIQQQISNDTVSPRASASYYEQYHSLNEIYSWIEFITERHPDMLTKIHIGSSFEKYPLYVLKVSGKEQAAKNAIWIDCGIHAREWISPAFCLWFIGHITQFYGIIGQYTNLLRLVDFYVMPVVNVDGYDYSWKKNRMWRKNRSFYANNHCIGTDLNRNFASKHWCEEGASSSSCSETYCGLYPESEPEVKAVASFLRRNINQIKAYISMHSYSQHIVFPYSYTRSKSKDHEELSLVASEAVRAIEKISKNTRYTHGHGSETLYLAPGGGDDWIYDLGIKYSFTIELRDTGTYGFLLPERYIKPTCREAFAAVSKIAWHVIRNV
As to the kind of experiment: Inhibition of carboxypeptidase U at 60 ug/mL. The procedure, abridged:
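CPU (activated TAFI) assayed with a commercial TAFIa kit per manufacturer's instructions, run like the CPA/chymotrypsin assays; compounds tested up to 60 μg/mL.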

Data set [4] concerns the target T3, Carboxypeptidase A1 (Bos taurus, UniProt P00730).
T3 sequence (P00730 whole entry): T1 sequence (whole entry)
As to the kind of experiment: Inhibition of bovine pancreas carboxypeptidase A using N-(4-methoxyphenylazoformyl)-phenylalanine as substrate after 5 mins by colorimetry. In a few lines: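 Bovine pancreas CPA, 1 U, 25 °C, 200 μL final; inhibitor added from DMSO (typically 1 mM stock, 10 μL) or DMSO alone. Absorbance at 350 nm after 5 min. Curves fitted to %inhibition=[…].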

Data set [5] can be described thus: Solubility of the compound. It is filed as physicochemical.

pIC50: −log10 of the molar value. Active and inactive are the calls of the source. No cut-off for these calls is given here.

For `CC[C@H](C)[C@@H]1NC(=O)[C@H](NC(=O)N[C@@H](Cc2ccccc2)C(=O)O)CCCCNC(=O)[C@H](Cc2ccccc2)NC(=O)[C@H]([C@@H](C)CC)NC(=O)[C@H](NC(=O)N[C@@H](Cc2ccccc2)C(=O)O)CCCCNC(=O)[C@H](Cc2ccccc2)NC1=O`, the inhibition entry in data set [1] is “inactive”.

As for `CC[C@H](C)[C@@H]1NC(=O)[C@@H](NC(=O)N[C@@H](Cc2ccccc2)C(=O)O)CCCCNC(=O)[C@H](Cc2ccccc2)NC1=O`, the inhibition result in data set [1], in data set [2] and in data set [3] was “inactive” throughout.

Take `CC[C@H](C)[C@@H]1NC(=O)[C@H](NC(=O)N[C@@H](Cc2ccccc2)C(=O)O)CCCCNC(=O)[C@H](Cc2ccccc2)NC1=O` [NAMALIDE]: the pIC50 (as a rule, the IC50 on a negative log10 scale, so that one unit is a factor of ten) in data set [4] was 6.60. The inhibition entry in data set [2] and in data set [3] was “inactive” each time.

Consider `CC[C@@H](C)[C@@H]1NC(=O)[C@H](NC(=O)N[C@@H](Cc2ccccc2)C(=O)O)CCCCNC(=O)[C@H](Cc2ccccc2)NC1=O`, for which the inhibition result in data set [1] was “inactive”. The solubility result in data set [5] is “Insoluble”.

On to `CC[C@H](C)[C@H](NC(=O)[C@@H](CCCCN)NC(=O)N[C@@H](Cc1ccccc1)C(=O)O)C(=O)N[C@@H](Cc1ccccc1)C(N)=O`, for which, in data set [4], the pIC50 is 5.35. Besides, the inhibition result in data set [2] and in data set [3] was “inactive” in each case.

In the case of `CC[C@H](C)[C@@H]1NC(=O)[C@H](N)CCCCNC(=O)[C@H](Cc2ccccc2)NC1=O`, the inhibition result in data set [1], in data set [2] and in data set [3] was “inactive” in each case.
